Active and inactive are the calls of the source. The rule behind the calls is not given here. Some results are limits rather than exact numbers.

For data set [1], the system named is Canis familiaris. The data set can be described thus: Na+ excretion mequiv /kg in conscious female dogs administered perorally during 0-6 hr. It is filed as ADME, organism-based, Canis lupus familiaris. As to conditions: dog, in vivo, po. In outline: (§1)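 Conscious female dogs dosed at 3 mg/kg po, except one reference at 10 mg/kg, one dose per dog. Urine collected to 6 h and centrifuged; heparinized venous plasma taken at each collection. Na+ and urate measured by standard methods, mean ± SEM over 0-6 h. Compared with vehicle by ANOVA/Duncan's test or unpaired t test.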

The species named for data set [2] is Canis familiaris. The data set can be described thus: Urate excreted in female dogs during 0-6 hr. It is filed as ADME, organism-based, Canis lupus familiaris. As to conditions: dog, in vivo. The essentials: as §1
For data set [3], the system named is Mus musculus. Briefly: Na+ excretion mequiv /kg in saline-loaded mice administered at a dose 2 […] perorally. Particulars: in vivo, po. It is filed as ADME, organism-based. The essentials: (§2)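 Saline-loaded male mice, 16-30 g. Compound po in 0.2% hydroxypropylmethylcellulose at 10 mL/kg, vehicle alone for controls, followed by 0.9% saline po at 3% of body weight. Doses were 0.3-250 mg/kg po. Five mice per metabolism cage, four cages per dose, pooled urine collected for 4 h. Na+ reported as mean ± SEM mequiv/kg; ANOVA with Duncan's test or unpaired t test against control.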

Data set [4] deals with Mus musculus. Briefly: Na+ excretion mequiv /kg in saline-loaded mice administered at a dose 10 […] perorally. It is filed as ADME, organism-based. As to conditions: in vivo, po. The essentials:
as §2

Data set [5] concerns Mus musculus. The data set can be described thus: Na+ excretion mequiv /kg in saline-loaded mice administered at a dose 50 […] perorally. Type of data set: ADME, organism-based. Particulars: in vivo, po. In outline:
as §2

Data set [6] is described as follows: Urate excreted in 6 Cebus monkey''s during 0-6 hr. As to conditions: in vivo. Type of data set: ADME. The essentials:
(§3)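 Male and female Cebus monkeys, 4-6 per group, fasted for 6 h after dosing, water ad libitum. 20 mg/kg in 0.2% hydroxypropylmethylcellulose at 1.0 mL/kg by nasogastric tube, then water load of 5% body weight. Urine collected in metabolism pans at 2, 6 and 24 h and assayed for uric acid. Urate in mg/kg over 0-6 h, mean ± SEM.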

Data set [7] has as its system Mus musculus. Briefly: Na+ excretion mequiv/kg in saline-loaded mice administered at a dose 2 […] perorally. It is filed as ADME, organism-based. As to conditions: in vivo, po. The essentials: as §2
Data set [8] relates to Mus musculus. Briefly: ED6 (natriuretic potency) is the oral dose(mg/kg) required to produce an excretion of 6 milliequivalents of Na+per kilogram during 0-4 hr in male mice (Highest dose tested was 50 mg/kg). Type of data set: functional. The essentials:
(§4)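 Male mice, 16-30 g, fed ad libitum beforehand. Compound in 0.2% hydroxypropylmethylcellulose given po at 10 mL/kg, then 0.9% saline po at 3% of body weight. Five mice pooled per metabolism cage, four cages per dose. Combined urine collected 0-4 h and assayed for Na+, K+, Cl-, uric acid as mequiv/kg per cage. ED6 from regression of Na+ against log dose.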

For data set [9], the system named is Canis familiaris. Briefly: ED5(natriuretic potency) is the oral dose(mg/kg) required to produce an excretion of 5 milliequivalents of Na+per kilogram during 0-6 hr in female dogs (Highest dose tested was 30 mg/kg). Type of data set: functional, Canis lupus familiaris. The essentials: (§5)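 Female dogs, conscious, one oral dose per dog per experiment. Urine collected and centrifuged; venous plasma drawn at each collection time. Samples assayed for Na+, K+, Cl-, urate and glucose by standard methods. Cumulative Na+ output expressed as mequiv/kg over 6 h, at least two dogs/dose. ED5 read from regression of Na+ excretion against log dose.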

For data set [10], the system named is Mus musculus. Briefly: Na+ excretion mequiv/kg in 4 saline-loaded mice administered at a dose 50 […] perorally. Type of data set: ADME, organism-based. Particulars: in vivo, po. In outline:
as §2

The test system of data set [11] is Mus musculus. The data set can be described thus: Na+ excretion mequiv/kg in saline-loaded mice administered at a dose 10 […] perorally. It is filed as ADME, organism-based. As to conditions: in vivo, po. The essentials: as §2
For data set [12], the species on record is Canis familiaris. Briefly: urate excreted in 4 female dogs during 0-6 hr. Type of data set: ADME, organism-based, Canis lupus familiaris. Particulars: dog, in vivo. The essentials:
as §1

For data set [13], the system named is Rattus norvegicus. The data set can be described thus: ED2(natriuretic potency) is the oral dose(mg/kg) required to produce an excretion of 2 milliequivalents of Na+per kilogram during 0-4 hr in female rats (Highest dose tested was 100 mg/kg). Type of data set: functional. In outline:
(§6)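 Female Sprague-Dawley rats, 175-225 g, on sucrose and water for 18 h, given 5 mg DOCA sc 2 h before dosing. Compound in 0.2% methylcellulose given by gavage at 2 mL/kg, then a 30 mL/kg load of 0.34% NaCl/0.69% KCl. Individual metabolism cages, urine collected 0-4 h for Na+, K+, Cl-. Two-stage two-dose screen at 2 rats/dose, then at least four doses at 4 rats/dose. ED2 taken from regression of Na+ excretion against log dose.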

Data set [14] has as its system Canis familiaris. The data set can be described thus: Na+ excretion mequiv/kg in 4 conscious female dogs administered perorally during 0-6 hr. It is filed as ADME, organism-based, Canis lupus familiaris. As to conditions: dog, in vivo, po. In outline: as §1
Data set [15] is described as follows: urate excreted in 4 Cebus monkey''s during 0-6 hr. Type of data set: ADME. Particulars: in vivo. The essentials: as §3
For data set [16], the system named is Canis familiaris. Briefly: Na+ excretion mequiv/kg in 6 conscious female dogs administered perorally during 0-6 hr. As to conditions: dog, in vivo, po. It is filed as ADME, organism-based, Canis lupus familiaris. The essentials: as §1
The test system of data set [17] is Mus musculus. Briefly: Na+ excretion mequiv/kg in saline-loaded mice administered at a dose 250 […] perorally. Type of data set: ADME, organism-based. As to conditions: in vivo, po. In outline: as §2
The test system of data set [18] is Mus musculus. Briefly: Na+ excretion mequiv/kg in saline-loaded mice administered at a dose 50 […] perorally. As to conditions: in vivo, po. Type of data set: ADME, organism-based. In outline: as §2
The species entered for data set [19] is Canis familiaris. The data set can be described thus: urate excreted in 6 female dogs during 0-6 hr. Particulars: dog, in vivo. Type of data set: ADME, organism-based, Canis lupus familiaris. The essentials:
as §1

For data set [20], the system named is Rattus norvegicus. The data set can be described thus: ED2(natriuretic potency) is the oral dose(mg/kg) required to produce an excretion of 2 milliequivalents of Na+per kilogram during 0-4 hr in female rats (Highest dose tested was 100 mg/kg); Inactive. Set-up: dose 100 mg/kg. It is filed as functional, organism-based. In outline: as §6
For data set [21], the system named is Mus musculus. Briefly: ED6 (natriuretic potency) is the oral dose(mg/kg) required to produce an excretion of 6 milliequivalents of Na+per kilogram during 0-4 hr in male mice (Highest dose tested was 50 mg/kg); Inactive. Type of data set: functional, organism-based. Set-up: dose 50 mg/kg. The essentials:
as §4

Data set [22] has as its system Canis familiaris. Briefly: ED5(natriuretic potency) is the oral dose(mg/kg) required to produce an excretion of 5 milliequivalents of Na+per kilogram during 0-6 hr in female dogs (Highest dose tested was 30 mg/kg); Inactive. Type of data set: functional, organism-based. Further details: dose 30 mg/kg. Particulars: Canis lupus familiaris. The essentials:
as §5

Data set [23] in a line: urate excreted in 6 Cebus monkey''s during 0-6 hr. It is filed as ADME. As to conditions: in vivo. In outline: as §3
Data set [24] is filed under the species Canis familiaris. The data set can be described thus: urate excreted in female dogs during 0-6 hr. Type of data set: ADME, organism-based, Canis lupus familiaris. Particulars: dog, in vivo. In outline: as §1
Data set [25] concerns Mus musculus. The data set can be described thus: Na+ excretion mequiv/kg in saline-loaded mice administered at a dose 30 […] perorally. As to conditions: in vivo, po. Type of data set: ADME, organism-based. The essentials: as §2
In data set [26] the test system is Mus musculus. Briefly: Na+ excretion mequiv/kg in saline-loaded mice administered at a dose 3 […] perorally. It is filed as ADME, organism-based. Particulars: in vivo, po. The essentials: as §2

`O=C(O)C1Cc2cc3c(-c4ccccc4F)noc3c(Cl)c2O1` (stereo in doubt; 30): the “Na+ excretion” value in data set [1] is 0.62 m equiv kg-1; in [3], 2.8 m equiv kg-1; in data set [4], 3.2 m equiv kg-1; in data set [5], 3.5 m equiv kg-1. Moreover, the Excretion in data set [2] is 1.25 mg/kg; in [6], 8.32 mg/kg.
Regarding `CC1(c2ccccc2)Cc2cc(OCC(=O)O)c(Cl)c(Cl)c2C1=O` (stereo not drawn) [INDACRINONE], the “Na+ excretion” value in [7] came to 4 m equiv kg-1; in [10], 12.6 m equiv kg-1; in data set [11] it was 8 m equiv kg-1; in [14], 1.44 m equiv kg-1. Also, the ED6 in [8] was 4.4 mg/kg. Further, the ED5 in data set [9] was 7.64 mg/kg. Also, the Excretion in data set [12] is 0.71 mg/kg; in [15], 9.53 mg/kg. Also, the ED2 in data set [13] worked out at 5.2 mg/kg.
As for `O=C(O)COc1ccc(C(=O)c2cccs2)c(Cl)c1Cl`, the “Na+ excretion” value is 1.54 m equiv kg-1 in data set [16], 7.7 m equiv kg-1 in data set [17], 3.7 m equiv kg-1 in data set [11] and 6.3 m equiv kg-1 in data set [18]. The Excretion in data set [19] was found to be 0.8 mg/kg; in data set [15], 11.81 mg/kg.
As for `NC(=O)C1Cc2cc3c(-c4ccccc4F)noc3c(Cl)c2O1` (stereo not drawn), the ED6 in data set [8] came out at 39 mg/kg. Further, the ED2 entry in data set [20] was “inactive”.
Consider `O=C(O)C1Cc2cc3c(-c4cccs4)noc3c(Cl)c2O1` (stereo not drawn), for which the ED6 result in data set [21] was “inactive”. Further, the ED2 in data set [13] is more than 100 mg/kg.
For `CCc1noc2c(Cl)c3c(cc12)CC(C(=O)O)O3` (stereo not drawn), in data set [8], the ED6 turned out to be 6.8 mg/kg. In [22], the ED5 entry was “inactive”. Moreover, in data set [13], the ED2 turned out to be 3.8 mg/kg.
Regarding `COc1c2c(cc3c(-c4ccccc4F)noc13)CC(C(=O)O)O2` (stereo not drawn), in [21], the ED6 entry is “inactive”. In [13], the ED2 turned out to be 210 mg/kg.
For the molecule `CCOC(=O)C1Cc2cc3c(-c4ccccc4F)noc3c(Cl)c2O1` (stereo not drawn), in data set [21], the ED6 result is “inactive”. For the same molecule, the ED2 entry in data set [20] was “inactive”.
As for `Cc1ccccc1-c1noc2c(Cl)c3c(cc12)CC(C(=O)O)O3` (stereo not drawn), the ED6 in [8] was found to be 8.4 mg/kg. Besides, the ED2 in data set [13] amounted to 14.3 mg/kg.
Regarding `O=C(O)C1Cc2cc3c(-c4ccccc4F)noc3c(Cl)c2O1` (stereo in doubt; 29), the ED6 in [8] (50 mg/kg) came to 2.95 mg/kg. In addition, the ED5 in data set [9] (30 mg/kg) is 0.71 mg/kg. Also, the Excretion is 8.34 mg/kg in [23] and 1.32 mg/kg in [24]. The “Na+ excretion” value in data set [1] turned out to be 7.6 m equiv kg-1; in [3], 5.5 m equiv kg-1; in [4], 8.1 m equiv kg-1; in data set [5], 13.2 m equiv kg-1.
With `O=C(O)C1Cc2cc3c(-c4ccc(O)cc4)noc3c(Cl)c2O1` (stereo not drawn), the ED6 result in data set [21] is “inactive”. Also, in data set [13], the ED2 is 190 mg/kg.
On to `O=C(O)C1Cc2cc3c(-c4cccc(F)c4)noc3c(Cl)c2O1` (stereo not drawn), for which, in [21], the ED6 entry was “inactive”. For the same molecule, the ED2 in data set [13] is 63 mg/kg.
Regarding `NS(=O)(=O)c1cc2c(cc1Cl)NCNS2(=O)=O` [HYDROCHLOROTHIAZIDE], the “Na+ excretion” value in data set [25] is listed as 6.7 m equiv kg-1; in data set [26], 4.5 m equiv kg-1.

The values above are taken from ChEMBL document CHEMBL1122741, “Substituted 5,6-dihydrofuro[3,2-f]-1,2-benzisoxazole-6-carboxylic acids: high-ceiling diuretics with uricosuric activity” (J Med Chem, 1984).
